This is a sample that favours compounds with a hit; in the whole collection about 11% have one here.
M1 antagonist – antagonists of rat M1 muscarinic receptor; CHO-M1 cells, Fluo-4 calcium, ACh EC80 antagonist mode; hits give low values; B-score at 10 µM; hit rate 3.4% among 64,000; AID 628, 2007;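 active = calcium fluorescence response, raw or row-and-column corrected B-score, differing from the plate sample mean either way at a set confidence level, mostly lower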
D1 mod – D1 CRE-luciferase signal change, two-sided – cell-based, HEK293 D1, dopamine EC30, D1 allosteric modulator project, primary screen | hit rate 5.9% among 58,000 | D(1A) dopamine receptor (Homo sapiens), P21728 | B-score at 10 µM | dopamine EC30 potentiation; actives deviate in either direction;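 active = luminescence count or its row- and column-corrected plate score outside the 99.7% band of the plate's sample wells, on either side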
M1 agonist – M1 muscarinic receptor agonists, primary screen, CHO-M1 cells, Fluo-4 calcium, agonist mode | Muscarinic acetylcholine receptor M1 | hit rate 3% among 64,000 | B-score at 10 µM | Fluo-4 calcium fluorescence; hits give high values;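 active = fluorescence rise, raw or as B-score row- and column-corrected plate score, outside the 99.7% band of its plate's samples, either direction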
Htt clearance – clearance of mutant huntingtin inclusions, primary screen, imaging, HeLa Exon1htt(103Q)mCFP, confocal imaging. hit rate 0.42% among 47,000. inhibition, % at 1.5 µM. AID 853, 2007. aggregate imaging; zero = plate's median compound well;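 active = inhibition of aggregate fluorescence above about 70%, also judged a hit by eye on the cell image, limit read from the data, passing the limit was not always enough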;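 note: cells exposed to compound for three days before fixation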
RORa activator – activators of orphan receptor RORA, primary screen, cell-based, luminescence; CHO-K1 Gal4-RORA LBD luciferase reporter; percent increase over mock-subtracted basal signal; activation, % at 10 µM; hit rate 1.5% among 65,000; AID 560, 2006;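 active = activation above the mean of all tested compounds plus 3 SD, cut at about 49% in these data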
Target sequence (P35398 whole entry, looked up, the tested form may be a part): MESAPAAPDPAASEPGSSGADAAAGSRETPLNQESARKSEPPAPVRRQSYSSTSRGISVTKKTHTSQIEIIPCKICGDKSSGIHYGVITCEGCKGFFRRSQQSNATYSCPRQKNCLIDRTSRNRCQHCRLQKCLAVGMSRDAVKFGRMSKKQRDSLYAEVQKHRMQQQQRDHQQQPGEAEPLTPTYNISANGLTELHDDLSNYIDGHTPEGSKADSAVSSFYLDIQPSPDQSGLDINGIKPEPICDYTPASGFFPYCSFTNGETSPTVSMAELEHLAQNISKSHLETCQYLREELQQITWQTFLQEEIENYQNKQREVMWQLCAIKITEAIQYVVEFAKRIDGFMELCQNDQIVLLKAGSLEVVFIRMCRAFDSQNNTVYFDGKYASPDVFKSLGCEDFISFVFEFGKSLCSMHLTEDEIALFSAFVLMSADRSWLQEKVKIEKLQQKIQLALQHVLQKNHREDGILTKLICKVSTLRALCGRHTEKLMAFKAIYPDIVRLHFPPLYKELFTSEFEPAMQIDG
SF-1 act – activators of human SF-1, primary screen, cell-based, CHO-K1, Gal4-SF-1 LBD, luciferase luminescence; CHO-K1 Gal4-SF-1 LBD luciferase reporter; % increase over DMSO SF-1-specific signal; activation, % at 10 µM; hit rate 1.9% among 65,000; AID 522, 2006;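 active = activation above the mean activation of all tested compounds plus 3 SD, cut at about 50% in these data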
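Test system: transient Gal4-SF-1 LBD reporter, CHO-K1; Amount: 4,000 CHO-K1 cells per well; Doses: 10 µM only; Timing: compound exposure 20 h at 37 °C; Signal: luciferase light emission; Read-out basis: percent activation relative to DMSO median and mock-transfected background; Control set: DMSO negative control and −SF1 background wells; Replicates: one test per compound.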
A number is an active result; . = inactive; ? = inconclusive; / = no result shown.

SMILES	M1 antagonist	D1 mod	M1 agonist	Htt clearance	RORa activator	SF-1 act
CCOc1ccc(NC(=O)c2ccncc2)cc1	.	.	.	.	.	.
CCN(CC)c1ccc(-c2nn3c(-c4ccccc4OC)nnc3s2)cc1	.	.	.	?	.	.
Cc1ccc(S(=O)(=O)NC(=O)c2cc(C)n(CCCN3CCOCC3)c2C)cc1	.	-2.4	.	/	.	.
C/C(N)=C(/C#N)C(=O)CSc1nnc(Nc2c(C)cccc2C)s1	.	.	.	/	.	.
Cc1[nH]c(C(=O)N2CCCCC2)c(C)c1C(=O)NC1CCCCC1	.	.	.	/	.	.
Cc1nc2ccccc2c2oc(C(=O)NCc3ccccn3)cc12	.	-3.67	.	/	.	.
COc1ccc(N(C(=O)Cc2cccs2)C(C(=O)NC2CCCCC2)c2cccn2C)cc1OC (centres undefined)	/	/	/	94.3	/	/
CN1CCN(C(=O)c2cccc(COc3cc(Cl)ccc3Cl)c2)CC1	.	.	.	.	.	69
CCCCOc1ccc(-c2nnn(CC(=O)Nc3ncc(CC(=O)OCC)s3)n2)cc1	2.5	.	.	/	.	.
CCn1c(N2CCC(C)CC2)nc2c1c(=O)n(C)c(=O)n2C	.	.	.	.	.	.
Cc1ccc2c(C)nc(NC3=NCN(Cc4ccccc4)CN3)nc2c1	.	.	.	/	.	.
CC(C)N(C(=O)C(=O)c1cccn1-c1ccccc1C#N)C(C)C	/	/	/	.	/	/
COc1ccc2nc(NC(=O)CN3CCN(C)CC3)sc2c1	.	.	.	/	.	.
CCCN(CC1CC1)S(=O)(=O)c1ccc(-n2cnnn2)c(OC)c1	/	/	/	.	/	/
COc1ccc(CNC(=O)C2CCCN(S(=O)(=O)c3c(C)n[nH]c3C)C2)cc1 (centres undefined)	/	/	/	.	/	/
COc1ccc(C2C=C(c3ccc(C)c(C)c3)Nc3ncnn32)c(OC)c1OC (centres undefined)	.	.	.	/	.	.
O=C(CCSc1ccccc1)N1CCOCC1	.	.	.	.	.	52
CC(C)CCNC(=O)Cn1c(NCCC(C)C)nc2c1c(=O)n(C)c(=O)n2C	1.3	.	.	.	.	.
CCN1CCN(C(=O)C2CCN(C(=O)c3cc4sccc4n3CC)CC2)CC1	.	.	.	/	.	.
CCCn1c(C)cc(C(=O)CN2C(=O)c3ccccc3C2=O)c1C	.	.	.	/	55	65
Cc1ccc2[nH]c(=O)c3cc(C(=O)N4CCN(C(=O)c5ccco5)CC4)sc3c2c1	.	.	.	/	.	.
COc1cccc(OCc2nc3ncc(Br)cc3[nH]2)c1	.	.	.	.	60.4	76.1
Cc1ccccc1C(=O)Nc1ccc(Cl)cn1	.	.	.	.	56.4	.
COc1ccccc1C1C(C#N)=C(N)N(c2cccnc2)C2=C1C(=O)CC(C)(C)C2 (centres undefined)	/	/	/	.	/	/
CCN(CC)CC(=O)n1c2c(c3ccccc31)CCCC2	.	.	.	/	.	.
SMILES	M1 antagonist	D1 mod	M1 agonist	Htt clearance	RORa activator	SF-1 act
COc1ccc(-c2cn3c(C)c(C(=O)N4CCc5ccccc5C4)sc3n2)cc1	.	/	4.68	/	.	.
CC(C)C(=O)N1CCC(CN=CC2=C(O)CC(C)(C)CC2=O)CC1	/	/	/	.	/	/
COc1ccc(C(=O)c2no[n+]([O-])c2C(=O)c2ccc(OC)cc2)cc1	.	.	.	.	.	.
COC(=O)CSc1nnc(SCc2ccc(OC)cc2)s1	.	-2.3	.	.	.	.
CCn1c(SCc2nc3ccccc3s2)nc2cc(S(=O)(=O)N3CCOCC3)ccc21	.	.	.	/	.	63.3
Nc1nnc(-c2ccco2)s1	.	.	.	/	.	.
Nc1c(C(=O)Nc2ccc(Cl)cc2)oc2ccccc12	.	.	.	.	74.3	105.7
CC(C)c1nc(N2CCN(C(=O)c3ccccc3)CC2)c(C#N)c2c1COC(C)(C)C2	.	.	.	.	.	53.3
O=C(Nc1ccc2c(c1)ncn2-c1ccccc1)c1ccco1	.	.	.	.	52	.
COc1ccc(OCC(O)COc2ccc(C(=O)O)cc2)cc1 (centres undefined)	.	.	.	/	.	.
Cc1ccc(C)c(N(CC(=O)N(C)C)S(C)(=O)=O)c1	1.26	.	.	.	.	.
CCCC(=O)Nc1nc2ccc(OC)cc2s1	.	.	.	/	56	54
O=C(/C=C/Nc1cccc(O)c1)c1ccccc1	.	-8.73	.	/	.	57.4
Cc1onc(-c2c(F)cccc2Cl)c1C(=O)NCc1ccccn1	.	-4.17	.	/	.	.
Cc1nn2c(c1-c1ccc(Cl)cc1)N=C(c1ccco1)CC2c1ccccc1 (centres undefined)	/	/	/	.	/	/
COCCN1C(=O)c2oc3cc(C)c(C)cc3c(=O)c2C1c1cccc(O)c1 (centres undefined)	.	.	.	.	.	.
CCCn1c(N)c(C(=O)CSc2nnnn2-c2ccc(O)cc2)c(=O)n(C)c1=O	/	/	/	.	/	/
O=C(Nc1nc(-c2nc3ccccc3s2)cs1)C1COc2ccccc2O1 (centres undefined)	.	/	.	/	.	54.8
Cn1cnnc1SCc1ccc(C(=O)O)cc1	2.1	.	.	.	.	.
N#CC1=C(N)C(C#N)(C#N)C2(C(=O)Nc3ccccc32)C2CCCC=C12 (centres undefined)	/	-6.2	/	/	.	.
CCOc1cc(-c2ccccc2)nc(N)n1	.	8.15	.	.	.	.
COc1ccc(-c2nnc3n2N=C(c2cccc(Br)c2)CS3)cc1OC	.	.	.	/	.	.
CCOC(=O)c1ccc(Nc2ncnc3nc[nH]c23)cc1	.	-5.87	.	.	.	.
CC(C)CC1NC(=O)N(CC(=O)N2CCN(S(=O)(=O)c3ccccc3)CC2)C1=O (centres undefined)	/	/	/	.	/	/
CCCC(c1nnnn1Cc1ccco1)N1CCN(C(=O)c2ccco2)CC1 (centres undefined)	0.15	.	.	/	.	.
SMILES	M1 antagonist	D1 mod	M1 agonist	Htt clearance	RORa activator	SF-1 act
CCOc1ccc2nc(NC(=O)c3cnccn3)sc2c1	.	.	.	/	86	.
O=C(CNC(=O)c1cc2ccccc2o1)NCc1cccs1	.	.	.	/	.	.
COc1ccc(N2CCN(c3nc4ccccc4n3CC(=O)c3ccccc3)CC2)cc1	.	/	.	/	.	.
CCOc1cc(C(=O)OCC(=O)NCc2ccco2)cc(OCC)c1OCC	.	.	.	/	.	.
CSc1nsc(SCC(=O)N2CCN(c3ccccc3)CC2)n1	/	.	/	.	.	.
Cn1nc(-c2ccccc2)c2nc3ccccc3nc21	4.53	.	133	.	.	.

Screens deposited in PubChem by several laboratories.
